Results: ChEMBL document CHEMBL3244243, “Mitomycin antibiotics. Synthesis and activity of 1,2-disubstituted mitosenes” (J Med Chem, 1977)
Activity calls are given as the source filed them. The rule behind the calls is not given here.

Experiments:
[1] = test system: Enterobacteria phage lambda; experiment: (§1) Induction of lambda-bacteriophage expression in Escherichia coli assessed as induction of plaques at 0.8 ug/ml relative to control; assay type: functional
[2] = test system: Bacillus subtilis; experiment: Antibacterial activity against Bacillus subtilis assessed as zone of inhibition by disk-plate assay; assay type: functional
[3] = test system: Escherichia coli; experiment: Toxicity in lambda-bacteriophage infected Escherichia coli at 0.05 ug/ml; assay type: organism-based; conditions: in vivo
[4] = test system: Enterococcus faecalis; experiment: Antibacterial activity against Streptococcus faecalis P1377 assessed as zone of inhibition by disk-plate assay; assay type: functional
[5] = test system: Escherichia coli; experiment: Toxicity in lambda-bacteriophage infected Escherichia coli at 0.2 ug/ml; assay type: organism-based; conditions: in vivo
[6] = test system: Micrococcus luteus; experiment: Antibacterial activity against Sarcina lutea assessed as zone of inhibition by disk-plate assay; assay type: functional
[7] = Induction of lambda-bacteriophage expression in Escherichia coli assessed as induction of plaques at 0.003 ug/ml relative to control; assay type: functional, Enterobacteria phage lambda
[8] = test system: Staphylococcus aureus; experiment: Antibacterial activity against Staphylococcus aureus Smith P assessed as zone of inhibition by disk-plate assay; assay type: functional
[9] = test system: Escherichia coli; experiment: Antibacterial activity against Escherichia coli K-12 assessed as zone of inhibition by disk-plate assay; assay type: functional
[10] = test system: P388; experiment: Antitumor activity against mouse P388 cells allografted CDF mouse assessed as increase in maximum survival time at 3.2 mg/kg treated on days 1 and 5 following tumor implantation relative to saline treated control; assay type: functional
Outline: (§2)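 Male CDF mice implanted intraperitoneally with 10⁶ P388 ascites leukemia cells; compound given on days 1 and 5 after tumor inoculum. Increase in maximum survival time calculated against saline-treated controls. Six mice per treated group, ten mice in the control group.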

[11] = test system: Enterobacteria phage lambda; experiment: (§3) Induction of lambda-bacteriophage expression in Escherichia coli assessed as induction of plaques at 0.05 ug/ml relative to control; assay type: functional
[12] = Induction of lambda-bacteriophage expression in Escherichia coli assessed as induction of plaques at 0.0125 ug/ml relative to control; assay type: functional, Enterobacteria phage lambda
[13] = test system: Enterobacteria phage lambda; experiment: (§4) Induction of lambda-bacteriophage expression in Escherichia coli assessed as induction of plaques at 0.2 ug/ml relative to control; assay type: functional
[14] = test system: Escherichia coli; experiment: Toxicity in lambda-bacteriophage infected Escherichia coli at 0.8 ug/ml; assay type: organism-based; conditions: in vivo
[15] = test system: Mycolicibacterium smegmatis; experiment: Antibacterial activity against Mycobacterium smegmatis 607 assessed as zone of inhibition by disk-plate assay; assay type: functional
[16] = test system: Staphylococcus aureus; experiment: Antibacterial activity against Staphylococcus aureus 209P assessed as zone of inhibition by disk-plate assay; assay type: functional
[17] = test system: Klebsiella pneumoniae; experiment: Antibacterial activity against Klebsiella pneumoniae assessed as zone of inhibition by disk-plate assay; assay type: functional
[18] = test system: Escherichia coli; experiment: Antibacterial activity against Escherichia coli B A9885 assessed as zone of inhibition by disk-plate assay; assay type: functional
[19] = test system: Escherichia coli; experiment: Toxicity in lambda-bacteriophage infected Escherichia coli at 0.0125 ug/ml; assay type: organism-based; conditions: in vivo
[20] = as §1; assay type: functional, Enterobacteria phage lambda
[21] = test system: P388; experiment: Antitumor activity against mouse P388 cells allografted CDF mouse assessed as increase in maximum survival time at 12.8 mg/kg treated on days 1 and 5 following tumor implantation relative to saline treated control; assay type: functional, organism-based; set-up: dose 12.8 mg/kg
Outline: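 CDF male mice inoculated intraperitoneally with 10⁶ P388 ascites leukemia cells. Compound given at 12.8 mg/kg on days 1 and 5 after tumor inoculum. Six mice per compound group and ten mice in the saline control group. Read-out is percent increase in maximum survival time over the saline controls.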

[22] = as §3; assay type: functional, Enterobacteria phage lambda
[23] = as §4; assay type: functional, Enterobacteria phage lambda
[24] = Induction of lambda-bacteriophage expression in Escherichia coli assessed as induction of plaques at 3.1 ug/ml relative to control; assay type: functional, Enterobacteria phage lambda
[25] = test system: Escherichia coli; experiment: Toxicity in lambda-bacteriophage infected Escherichia coli at 3.1 ug/ml; assay type: organism-based; conditions: in vivo
[26] = test system: P388; experiment: Antitumor activity against mouse P388 cells allografted CDF mouse assessed as increase in maximum survival time at 6.4 mg/kg treated on days 1 and 5 following tumor implantation relative to saline treated control; assay type: functional; outline: as §2

For `COC1=C(C)C(=O)C2=C(C1=O)[C@@H](COC(N)=O)[C@@]1(OC)[C@H]3N[C@H]3CN21` [MITOMYCIN A], the Activity [1] was “Active”, the “diameter of the inhibition zone (DIZ)” value [2] was greater than 22 mm and the Activity [3] was “Toxic”. The “diameter of the inhibition zone (DIZ)” value [4] was 21 mm, the Activity [5] was “Toxic” and the “diameter of the inhibition zone (DIZ)” value [6] was greater than 25 mm. For the same compound, the Ratio [7] was 7.4, the “diameter of the inhibition zone (DIZ)” value [8] was 24 mm and the “diameter of the inhibition zone (DIZ)” value [9] was 8 mm. The survival at 3.2 mg/kg [10] was 80%, the Activity [11] was “Active” and the Ratio [12] was 31.1. The Activity [13] was “Active”, the Activity [14] was “Toxic” and the “diameter of the inhibition zone (DIZ)” value [15] was 21 mm. The “diameter of the inhibition zone (DIZ)” value [16] was 23 mm, the “diameter of the inhibition zone (DIZ)” value [17] was 16 mm and the “diameter of the inhibition zone (DIZ)” value [18] was 13 mm. For the same compound, the Activity [19] was “Toxic”.
For `CNC(=O)OCc1c2c(n3c1[C@H](NC(C)=O)[C@H](OC(C)=O)C3)C(=O)C(C)=C(OC)C2=O` (relative stereo), the Ratio [20] was 1.6, the “diameter of the inhibition zone (DIZ)” value [2] was 14 mm and the “diameter of the inhibition zone (DIZ)” value [4] was 13 mm. The Activity [21] was “inactive”, the “diameter of the inhibition zone (DIZ)” value [6] was 13 mm and the Ratio [7] was 1.6. The “diameter of the inhibition zone (DIZ)” value [8] was 15 mm, the “diameter of the inhibition zone (DIZ)” value [9] was 0 mm and the Ratio [22] was 1.4. The Ratio [12] was 1.2, the Ratio [23] was 1.1 and the “diameter of the inhibition zone (DIZ)” value [15] was 0 mm. The “diameter of the inhibition zone (DIZ)” value [16] was 13 mm, the “diameter of the inhibition zone (DIZ)” value [17] was 0 mm and the “diameter of the inhibition zone (DIZ)” value [18] was 0 mm.
With `COC1=C(C)C(=O)c2c(c(COC(N)=O)c3n2C[C@@H](NC(C)=O)[C@H]3OC(C)=O)C1=O` the Ratio [20] was 1.1, the “diameter of the inhibition zone (DIZ)” value [2] was 0 mm and the “diameter of the inhibition zone (DIZ)” value [4] was 0 mm. The “diameter of the inhibition zone (DIZ)” value [6] was 9 mm, the “diameter of the inhibition zone (DIZ)” value [8] was 5 mm and the Ratio [24] was 1.6. The “diameter of the inhibition zone (DIZ)” value [9] was 0 mm, the Ratio [23] was 0.8 and the “diameter of the inhibition zone (DIZ)” value [15] was 0 mm. For the same compound, the “diameter of the inhibition zone (DIZ)” value [16] was 5 mm, the “diameter of the inhibition zone (DIZ)” value [17] was 0 mm and the “diameter of the inhibition zone (DIZ)” value [18] was 0 mm.
With `COC1=C(C)C(=O)c2c(c(COC(N)=O)c3n2CC[C@H]3O)C1=O` the Ratio [20] was 2.9, the “diameter of the inhibition zone (DIZ)” value [2] was 19 mm and the “diameter of the inhibition zone (DIZ)” value [4] was 17 mm. For the same compound, the “diameter of the inhibition zone (DIZ)” value [6] was 14 mm, the “diameter of the inhibition zone (DIZ)” value [8] was 17 mm and the Ratio [24] was 6.9. The “diameter of the inhibition zone (DIZ)” value [9] was 0 mm, the Ratio [23] was 1.3 and the “diameter of the inhibition zone (DIZ)” value [15] was 0 mm. For the same compound, the “diameter of the inhibition zone (DIZ)” value [16] was 17 mm, the “diameter of the inhibition zone (DIZ)” value [17] was 0 mm and the “diameter of the inhibition zone (DIZ)” value [18] was 0 mm.
With `COC1=C(C)C(=O)c2c(c(COC(N)=O)c3n2C[C@@H](N)[C@H]3O)C1=O` the Activity [25] was “Toxic”, the Ratio [20] was 4.1 and the “diameter of the inhibition zone (DIZ)” value [2] was 8 mm. The “diameter of the inhibition zone (DIZ)” value [4] was 6 mm, the “diameter of the inhibition zone (DIZ)” value [6] was 9 mm and the “diameter of the inhibition zone (DIZ)” value [8] was 11 mm. For the same compound, the Ratio [24] was 16.7, the “diameter of the inhibition zone (DIZ)” value [9] was 0 mm and the Ratio [23] was 1.4. The Activity [14] was “Toxic”, the “diameter of the inhibition zone (DIZ)” value [15] was 4 mm and the “diameter of the inhibition zone (DIZ)” value [16] was 9 mm. For the same compound, the “diameter of the inhibition zone (DIZ)” value [17] was 0 mm and the “diameter of the inhibition zone (DIZ)” value [18] was 2 mm.
With `COC1=C(C)C(=O)c2c(c(COC(N)=O)c3n2CC[C@H]3OC(C)=O)C1=O` the Ratio [20] was 13.2, the “diameter of the inhibition zone (DIZ)” value [2] was 23 mm and the “diameter of the inhibition zone (DIZ)” value [4] was 16 mm. The “diameter of the inhibition zone (DIZ)” value [6] was 14 mm, the “diameter of the inhibition zone (DIZ)” value [8] was 17 mm and the Ratio [24] was 24.5. The “diameter of the inhibition zone (DIZ)” value [9] was 0 mm, the Ratio [23] was 4.3 and the survival at 6.4 mg/kg [26] was 65%. For the same compound, the “diameter of the inhibition zone (DIZ)” value [15] was 7 mm, the “diameter of the inhibition zone (DIZ)” value [16] was 15 mm and the “diameter of the inhibition zone (DIZ)” value [17] was 0 mm. The “diameter of the inhibition zone (DIZ)” value [18] was 1 mm.
